# Legend:
# [1] = Kinetic solubility of the compound in pION buffer at pH 7.4 measured after 18 hrs; type: physicochemical; details: read-out: Kinetic_solubility
# [2] = Oral bioavailability in Sprague-Dawley rat at 2 mg/kg; type: ADME, organism-based; details: in vivo
# In short: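 Male animals, n = 3 per species: C57BL/6J mouse at 2.2 mg/kg IV and 2.7 mg/kg PO; Sprague–Dawley rat at 1 mg/kg IV and 2 mg/kg PO; Beagle dog at 1.8 mg/kg IV and 5.3 mg/kg PO. Plasma clearance, Vss, IV half-life and oral %F were derived from the plasma profiles.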
# [3] = molecular target: T1, Diacylglycerol O-acyltransferase 1 (Mus musculus) (UniProt Q9Z2A7); test: Inhibition of DGAT1 in mouse C2C12 cells at 300 nM using [14C] oleic acid as substrate measured after 20 mins by phosphorimaging method relative to control; type: cell-based
# T1 sequence (whole entry): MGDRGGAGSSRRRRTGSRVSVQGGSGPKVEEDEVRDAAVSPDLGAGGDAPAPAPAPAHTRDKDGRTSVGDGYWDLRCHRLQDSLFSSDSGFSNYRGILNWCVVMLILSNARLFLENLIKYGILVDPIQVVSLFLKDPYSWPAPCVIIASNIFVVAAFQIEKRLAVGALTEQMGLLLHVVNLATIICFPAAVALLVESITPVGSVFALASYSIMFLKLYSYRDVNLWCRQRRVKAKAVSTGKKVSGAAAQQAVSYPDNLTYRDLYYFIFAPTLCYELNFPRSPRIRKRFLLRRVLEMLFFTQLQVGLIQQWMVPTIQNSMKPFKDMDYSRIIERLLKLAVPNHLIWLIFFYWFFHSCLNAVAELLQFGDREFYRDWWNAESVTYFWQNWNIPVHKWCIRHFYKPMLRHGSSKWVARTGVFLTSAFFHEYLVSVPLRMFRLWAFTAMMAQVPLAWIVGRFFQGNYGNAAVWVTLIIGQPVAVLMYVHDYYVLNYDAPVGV
Structure (SMILES),solubility kinetic at 18 h [1] [µg/mL],bioavailability [2] [%],inhibition [3] [%]
CC1(CC(=O)O)CCc2cc(-c3ccc(NC(=O)Nc4cccc(F)c4)cc3)ccc2C1=O (centres undefined),13,–,–
CC1(CC(=O)O)CCc2cc(-c3ccc(NC(=O)Nc4cccc(C(F)(F)F)c4)cc3)ccc2C1=O (centres undefined),72,–,–
CC[C@@]1(CC(=O)O)CCc2cc(-c3ccc(NC(=O)Nc4ccc(F)c(F)c4)cc3Cl)ccc2C1=O,125,51,–
CC1(CC(=O)O)CCc2cc(-c3ccc(NC(=O)Nc4cccc(Cl)c4)cc3)ccc2C1=O (centres undefined),75,–,–
Cc1cccc(NC(=O)Nc2ccc(-c3ccc4c(c3)CCC(C)(CC(=O)O)C4=O)cc2)c1 (centres undefined),103,–,–
CCC1(CC(=O)O)CCc2cc(-c3ccc(NC(=O)Nc4ccccc4C(F)(F)F)cc3)ccc2C1=O (centres undefined),26,–,–
O=C(O)C[C@]1(CC(F)(F)F)CCc2cc(-c3cnc(NC(=O)Nc4cccc(C(F)(F)F)c4)cn3)ccc2C1=O,56,25,–
O=C(O)CC1CCc2cc(-c3ccc(NC(=O)Nc4ccccc4)cc3)ccc2C1=O (centres undefined),58,–,–
CCC1(CC(=O)O)CCc2cc(-c3ccc(NC(=O)Nc4ccccc4)cc3)ccc2C1=O (centres undefined),34,–,–
CC[C@]1(CC(=O)O)CCc2cc(-c3ccc(NC(=O)Nc4ccc(Cl)cc4)cc3)ccc2C1=O,0.4,–,–
CCC1(CC(=O)O)CCc2cc(-c3ccc(NC(=O)Nc4cccc(F)c4)cc3)ccc2C1=O (centres undefined),38,–,–
CCC1(CC(=O)O)CCc2cc(-c3ccc(NC(=O)Nc4ccc(C(F)(F)F)cc4)cc3)ccc2C1=O (centres undefined),46,–,–
CC[C@@]1(CC(=O)O)CCc2cc(-c3ccc(NC(=O)Nc4cccc(C(F)(F)F)c4)cc3Cl)ccc2C1=O,151,23,–
CCCC1(CC(=O)O)CCc2cc(-c3ccc(NC(=O)Nc4ccccc4)cc3)ccc2C1=O (centres undefined),74,–,–
CC[C@]1(CC(=O)O)CCc2cc(-c3ccc(NC(=O)Nc4cccc(C(F)(F)F)c4)cc3)ccc2C1=O,88,–,27

# From ChEMBL document CHEMBL4138301, “Discovery of Tetralones as Potent and Selective Inhibitors of Acyl-CoA:Diacylglycerol Acyltransferase 1” (ACS Med Chem Lett, 2018)
